Results pooled from the literature.
Lines come from different studies, so protocols differ.
Organism: Trypanosoma cruzi
Effect on: parasite growth

O=C(N[C@@H](Cc1ccccc1)C(=O)c1nc2ccccc2o1)[C@H](Cc1ccccc1)NC(=O)N1CCOCC1  IC50 (TULAHUEN; intracellular, amastigote): 31.5 µM
O=C(Cn1ccnc1[N+](=O)[O-])NCc1ccccc1  IC50 (L929, TULAHUEN; 7 days, intracellular, amastigote): 3.84 µM
O=C(Nc1ccnc(C(F)(F)F)c1)Nc1cccc2c1OC(F)(F)O2  IC50 (TULAHUEN; intracellular, amastigote): 2.9 µM
COc1ccc(Nc2nc(-c3cccnc3)nc3ccccc23)cc1  IC50 (imaging; U2OS; intracellular, amastigote): 6.33 µM
O=C(N[C@@H](Cc1ccccc1)C(=O)c1c[nH]nn1)[C@H](Cc1ccccc1)NC(=O)N1CCOCC1  IC50 (TULAHUEN; intracellular, amastigote): > 64 µM
Fc1ccccc1-c1nc(N2CCC(c3ccccn3)C2)c2ccccc2n1 (stereo not drawn)  IC50 (imaging; U2OS; intracellular, amastigote): 5.37 µM
Cc1cc(NC(=O)Nc2ccc3c(c2)OC(F)(F)O3)cc(C(F)(F)F)n1  IC50 (TULAHUEN; intracellular, amastigote): 1.1 µM
c1ccc(CN2CCN(c3nc(-c4ccccn4)nc4ccccc34)CC2)cc1  IC50 (imaging; U2OS; intracellular, amastigote): 3 µM
O=C(N[C@@H](Cc1ccccc1)C(=O)c1noc(-c2ccccc2)n1)[C@H](Cc1ccccc1)NC(=O)N1CCOCC1  IC50 (TULAHUEN; intracellular, amastigote): 27.7 µM
c1ccc(C2CCN(c3nc(-c4cnn5c4CCCC5)nc4ccccc34)C2)nc1 (stereo not drawn)  IC50 (imaging; U2OS; intracellular, amastigote): 4.31 µM
O=C(Cn1ccnc1[N+](=O)[O-])NCc1ccccc1  IC50 (NIH3T3, TULAHUEN; 96 h, intracellular, amastigote): 1.12 µM
O=C(Cn1ccnc1[N+](=O)[O-])NCc1ccccc1  IC50 (epimastigote): 23 µM
C[Si](C)(C)c1cc(C(=O)[C@H](Cc2ccccc2)NC(=O)[C@H](Cc2ccccc2)NC(=O)N2CCOCC2)no1 (single isomer, unassigned)  IC50 (TULAHUEN; intracellular, amastigote): > 64 µM
C=C1CC[C@@H](O)[C@]2(C)CC[C@H]3C(=C)C(=O)O[C@@H]3[C@@H]12  IC50 (72 h, epimastigote): > 50 µM
O=C(N[C@H](CCc1ccccc1)C(=O)c1cc(Cc2ccccc2)on1)[C@H](Cc1ccccc1)NC(=O)N1CCOCC1  IC50 (TULAHUEN; intracellular, amastigote): > 64 µM
